Reference: ChEMBL document CHEMBL2311405, “Synthesis and biological evaluation of indenoisoquinolines that inhibit both tyrosyl-DNA phosphodiesterase I (Tdp1) and topoisomerase I (Top1)” (J Med Chem, 2013)
Calls of active or inactive are those of the source. The rule behind the calls is not given here.

Legend:
[1] = molecular target: T1, DNA topoisomerase 1 (Homo sapiens) (UniProt P11387); test: Inhibition of recombinant Top1 (unknown origin) using 3'-[32P]-end-labeled 117 bp oligonucleotide as substrate after 20 mins by SDS-PAGE analysis relative to 1 uM camptothecin
T1 sequence (whole entry): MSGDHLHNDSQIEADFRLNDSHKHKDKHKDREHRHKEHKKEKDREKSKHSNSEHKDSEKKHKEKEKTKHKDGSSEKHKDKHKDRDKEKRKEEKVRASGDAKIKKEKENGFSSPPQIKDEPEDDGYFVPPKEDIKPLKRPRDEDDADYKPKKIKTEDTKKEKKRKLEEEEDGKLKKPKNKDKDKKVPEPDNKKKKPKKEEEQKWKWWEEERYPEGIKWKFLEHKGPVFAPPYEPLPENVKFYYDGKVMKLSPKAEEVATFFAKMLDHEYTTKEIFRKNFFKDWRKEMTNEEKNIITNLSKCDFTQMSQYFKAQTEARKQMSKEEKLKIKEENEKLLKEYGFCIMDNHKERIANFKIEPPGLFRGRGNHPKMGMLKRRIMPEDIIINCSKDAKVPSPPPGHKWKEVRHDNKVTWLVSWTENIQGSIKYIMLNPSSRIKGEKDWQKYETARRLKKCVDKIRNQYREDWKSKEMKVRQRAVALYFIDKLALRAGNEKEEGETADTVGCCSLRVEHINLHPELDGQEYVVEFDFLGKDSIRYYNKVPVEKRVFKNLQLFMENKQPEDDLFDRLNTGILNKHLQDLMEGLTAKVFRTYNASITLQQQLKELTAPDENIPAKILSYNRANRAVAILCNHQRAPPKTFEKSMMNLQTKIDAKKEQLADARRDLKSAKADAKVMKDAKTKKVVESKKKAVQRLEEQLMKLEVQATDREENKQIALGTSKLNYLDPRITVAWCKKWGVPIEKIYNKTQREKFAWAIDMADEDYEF

[2] = tested on: SN12C; test: Growth inhibition of human SN12C cells; type: functional
[3] = tested on: HCT-116; test: Growth inhibition of human HCT116 cells; type: functional
[4] = tested on: UACC-62; test: Growth inhibition of human UACC62 cells; type: functional
[5] = tested on: HOP-62; test: Growth inhibition of human HOP62 cells; type: functional
[6] = tested on: SF-539; test: Growth inhibition of human SF539 cells; type: functional
Procedure, shortened: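 Human cancer cell line panel, compounds tested at concentrations up to 10 μM. GI50 per cell line is the mean of two determinations where a standard error is given, otherwise from one determination.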

Row | inhibition [1] | GI50 [3] [nM] | Compound | GI50 [2] [nM] | GI50 [4] [nM] | GI50 [5] [nM] | GI50 [6] [nM]
1 | Active |  | COc1cccc2c1-c1c(c3ccc([N+](=O)[O-])cc3c(=O)n1CCCN)C2=O |  |  |  | 
2 | Active | < 10 | COc1ccc2c(c1)C(=O)c1c-2n(CCCN)c(=O)c2cc([N+](=O)[O-])ccc12 | < 10 | < 10 | < 10 | < 10
